Columns and labels:
Single ascending dose = assay type: in vivo, human; details: for Tmax / AUC(0-inf) / AUC(0-t) / Cmax: both, human, plasma, po
How it was run: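 Healthy subjects received one oral immediate-release capsule dose of test compound (30–200 µg) or placebo, with food withheld 1 h after dosing. K₂EDTA blood was drawn pre-dose, at 0.25–120 h, then every 24 h through Day 14. Samples were chilled, centrifuged and frozen at –20 ℃. Plasma was assayed by LC-MS/MS (0.03–15.0 ng/mL). Noncompartmental, linear-trapezoidal parameters are reported as mean (SD), with Tmax as median (min–max).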

[1] = cited from earlier work
healthy subjects [2] = experiment: Single ascending dose; assay type: in vivo, human
How it was run: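 Subjects received a single oral dose of test compound or identical-appearing placebo capsule and were kept as in-patients. Over seven days, adverse events, vital signs, 12-lead ECG and safety labs (serum chemistry, hematology, urinalysis) were assessed at multiple time points. Data were summarized descriptively by treatment group.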

healthy subjects [3] = experiment: Multiple ascending dose; assay type: in vivo, human; details: Cohort 3, BID, all dose levels, n = 20
How it was run: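 Subjects on test compound or placebo were domiciled up to 31 days (QD Cohorts 1–2) or 34 days (BID Cohort 3), with a 48-h drug-free follow-up. Monitoring at multiple time points covered adverse events, vital signs, 12-lead ECG with intensive ECG monitoring in all cohorts, and safety labs (serum chemistry, hematology, urinalysis). Data were summarized descriptively by treatment group.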

[4] = total ralinepag, all single doses, n = 24

O=C(O)COC[C@H]1CC[C@H](COC(=O)N(c2ccccc2)c2ccc(Cl)cc2)CC1 [ralinepag]
Tmax (Single ascending dose): 1 to 1.5 h | AUC(0-inf) (Single ascending dose; 30 ug): 17.3 ng·h/mL | AUC(0-t) (Single ascending dose; 30 ug): 15.9 ng·h/mL | Cmax (Single ascending dose; 30 ug): 0.949 ng/mL | Tmax (Single ascending dose; 30 ug): 1 h | AUC(0-inf) (Single ascending dose; 50 ug): 22.8 ng·h/mL | AUC(0-t) (Single ascending dose; 50 ug): 21.5 ng·h/mL | Cmax (Single ascending dose; 50 ug): 1.49 ng/mL | Tmax (Single ascending dose; 50 ug): 1.25 h | AUC(0-inf) (Single ascending dose; 100 ug): 42.6 ng·h/mL | AUC(0-t) (Single ascending dose; 100 ug): 41.2 ng·h/mL | Cmax (Single ascending dose; 100 ug): 2.65 ng/mL | Tmax (Single ascending dose; 100 ug): 1.5 h | AUC(0-inf) (Single ascending dose; 200 ug): 103 ng·h/mL | AUC(0-t) (Single ascending dose; 200 ug): 101 ng·h/mL | Cmax (Single ascending dose; 200 ug): 6.17 ng/mL | Tmax (Single ascending dose; 200 ug): 1.25 h | Dose proportionality of Cmax and AUC (Single ascending dose; single doses from 30 to 200 µg): approximately dose proportional | Enterohepatic recirculation ([1]; animals): observed | Oral bioavailability ([1]; mouse, rat, dog, and monkey): moderate to high | SAEs recorded (healthy subjects [2]; any doses tested): no SAEs | Vital signs, ECGs, safety laboratory tests (healthy subjects [2]; any single dose level): no clinically significant safety issues | Abdominal pain, subjects (%) (healthy subjects [2]; single oral dose 30 µg, n = 6): 0 | Flushing, subjects (%) (healthy subjects [2]; single oral dose 30 µg, n = 6): 0 | Headache, subjects (%) (healthy subjects [2]; single oral dose 30 µg, n = 6): 2 (33.3%) | Nausea, subjects (%) (healthy subjects [2]; single oral dose 30 µg, n = 6): 0 | Number of AEs reported (healthy subjects [2]; single oral dose 30 µg, n = 6): 2 | Pain in jaw, subjects (%) (healthy subjects [2]; single oral dose 30 µg, n = 6): 0 | Total (%) subjects with at least one AE (healthy subjects [2]; single oral dose 30 µg, n = 6): 2 (33.3%) | Vomiting, subjects (%) (healthy subjects [2]; single oral dose 30 µg, n = 6): 0 | Abdominal pain, subjects (%) (healthy subjects [2]; single oral dose 50 µg, n = 6): 1 (16.7%) | Flushing, subjects (%) (healthy subjects [2]; single oral dose 50 µg, n = 6): 0 | Headache, subjects (%) (healthy subjects [2]; single oral dose 50 µg, n = 6): 5 (83.3%) | Nausea, subjects (%) (healthy subjects [2]; single oral dose 50 µg, n = 6): 1 (16.7%) | Number of AEs reported (healthy subjects [2]; single oral dose 50 µg, n = 6): 11 | Pain in jaw, subjects (%) (healthy subjects [2]; single oral dose 50 µg, n = 6): 2 (33.3%) | Total (%) subjects with at least one AE (healthy subjects [2]; single oral dose 50 µg, n = 6): 5 (83.3%) | Vomiting, subjects (%) (healthy subjects [2]; single oral dose 50 µg, n = 6): 0 | Abdominal pain, subjects (%) (healthy subjects [2]; single oral dose 100 µg, n = 6): 1 (16.7%) | Flushing, subjects (%) (healthy subjects [2]; single oral dose 100 µg, n = 6): 1 (16.7%) | Headache, subjects (%) (healthy subjects [2]; single oral dose 100 µg, n = 6): 5 (83.3%) | Nausea, subjects (%) (healthy subjects [2]; single oral dose 100 µg, n = 6): 2 (33.3%) | Number of AEs reported (healthy subjects [2]; single oral dose 100 µg, n = 6): 17 | Pain in jaw, subjects (%) (healthy subjects [2]; single oral dose 100 µg, n = 6): 3 (50.0%) | Total (%) subjects with at least one AE (healthy subjects [2]; single oral dose 100 µg, n = 6): 6 (100%) | Vomiting, subjects (%) (healthy subjects [2]; single oral dose 100 µg, n = 6): 2 (33.3%) | Tolerability of the 200 µg single dose (healthy subjects [2]; single oral dose 200 µg): not at 200 µg due to AEs of nausea and vomiting | Flushing, subjects (%) (healthy subjects [2]; single oral dose 200 µg, n = 6): 1 (16.7%) | Headache, subjects (%) (healthy subjects [2]; single oral dose 200 µg, n = 6): 5 (83.3%) | Nausea, subjects (%) (healthy subjects [2]; single oral dose 200 µg, n = 6): 3 (50.0%) | Number of AEs reported (healthy subjects [2]; single oral dose 200 µg, n = 6): 21 | Pain in jaw, subjects (%) (healthy subjects [2]; single oral dose 200 µg, n = 6): 1 (16.7%) | Total (%) subjects with at least one AE (healthy subjects [2]; single oral dose 200 µg, n = 6): 6 (100%) | Vomiting, subjects (%) (healthy subjects [2]; single oral dose 200 µg, n = 6): 6 (100%) | Tolerated single dose (healthy subjects [2]; single oral dose, IR capsule, healthy subjects): up to 100 µg | Abdominal pain, subjects (%) (healthy subjects [2]; [4]): 3 (12.5%) | Flushing, subjects (%) (healthy subjects [2]; [4]): 2 (8.3%) | Headache, subjects (%) (healthy subjects [2]; [4]): 17 (70.8%) | Nausea, subjects (%) (healthy subjects [2]; [4]): 6 (25.0%) | Number of AEs reported (healthy subjects [2]; [4]): 51 | Pain in jaw, subjects (%) (healthy subjects [2]; [4]): 6 (25.0%) | Total (%) subjects with at least one AE (healthy subjects [2]; [4]): 19 (79.2%) | Vomiting, subjects (%) (healthy subjects [2]; [4]): 8 (33.3%) | Abdominal distention, subjects (%) (healthy subjects [3]): 0 | Abdominal pain, subjects (%) (healthy subjects [3]): 4 (20%) | Acne, subjects (%) (healthy subjects [3]): 2 (10%) | Application site dermatitis, subjects (%) (healthy subjects [3]): 0 | Arthralgia, subjects (%) (healthy subjects [3]): 9 (45%) | Asthenia, subjects (%) (healthy subjects [3]): 0 | Back pain, subjects (%) (healthy subjects [3]): 2 (10%) | Chapped lips, subjects (%) (healthy subjects [3]): 2 (10%) | Chest pain, subjects (%) (healthy subjects [3]): 1 (5%) | Chromaturia, subjects (%) (healthy subjects [3]): 2 (10%) | Constipation, subjects (%) (healthy subjects [3]): 1 (5%) | Decreased appetite, subjects (%) (healthy subjects [3]): 1 (5.0%)
